TRPC6 act: activators of mouse TRPC6 channel. Q61143. HEK293-TRPC6 membrane potential dye fluorescence; hits give high values. B-score at 10 µM. 310,000 tested, 0.13% active. AID 2550;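 active = B-score of the integrated fluorescence ratio above library mean plus 3 SD, and starting fluorescence ratio within library mean plus 5 SD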;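 note: higher score means more depolarization so channel activation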
TRPC4 block: TRPC4 (mouse) channel inhibition. AID 2247. B-score at 10 µM. HEK293 TRPC4beta/mu-opioid, DAMGO-evoked Fluo4 calcium flux; hits give low values. 300,000 tested, 0.39% active. Q9QUQ5;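 active = B-score over 3 SD under the library average, no early fluorescence shift, positive overall ratio signal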
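Assay system: Stable TRPC4beta/mu-opioid receptor HEK293 cells | Reagent: DAMGO in two steps, submaximal then maximal | Compound dosing: Single concentration per test compound | Signal: Fluo4 Ca2+ flux fluorescence | Evaluation: Per-well B score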
TRPC4 act: activators of mouse TRPC4 channel | Q9QUQ5 | HEK293 TRPC4beta/mu-opioid, Fluo4 calcium fluorescence; hits give high values | B-score at 10 µM | 310,000 tested, 0.49% active;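 active = B-score above 5 SD of library B-scores, and initial fluorescence ratio not above library mean plus 5 SD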;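 note: positive B-score marks a calcium rise read as TRPC4 activation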
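Material: TRPC4beta and mu-opioid receptor HEK293 stable cells | Incubation: 45 min room-temperature Fluo4 loading, 110 s read | Detection: Kinetic Fluo4 calcium fluorescence | Measure: Integrated baseline-normalised fluorescence ratio, converted to per-well B score | Benchmarks: Low control buffer alone, high control maximal DAMGO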
Kir21 block: Kir2.1 (mouse) channel inhibition; 310,000 tested, 0.85% active; P35561; B-score at 10 µM; HEK293-Kir2.1, FluxOR thallium flux fluorescence; hits give low values;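 active = fluorescence ratio B-score at or below minus 3 SD of library scores, with starting-brightness B-score within 2 SD, cut at about -4.2 in these data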;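 note: channel flux triggered by added potassium and thallium sulfate stimulus; B-score of peak minus minimum fluorescence over baseline after thallium stimulus; more negative B-score means stronger Kir2.1 block with less thallium influx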
Target sequence (P35561 whole entry, looked up): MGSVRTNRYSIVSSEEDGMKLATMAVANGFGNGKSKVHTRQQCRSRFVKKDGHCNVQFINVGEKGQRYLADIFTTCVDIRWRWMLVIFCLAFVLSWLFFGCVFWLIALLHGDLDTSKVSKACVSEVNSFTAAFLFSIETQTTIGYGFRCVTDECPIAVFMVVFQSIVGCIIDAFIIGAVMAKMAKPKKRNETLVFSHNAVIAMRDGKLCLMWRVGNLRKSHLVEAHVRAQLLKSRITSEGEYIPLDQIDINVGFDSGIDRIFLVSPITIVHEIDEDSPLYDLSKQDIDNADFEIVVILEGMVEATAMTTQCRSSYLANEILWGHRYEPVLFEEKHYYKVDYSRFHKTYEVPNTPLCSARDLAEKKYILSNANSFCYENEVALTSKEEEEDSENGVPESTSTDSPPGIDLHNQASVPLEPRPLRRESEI
TRPC6 inh: blocks the mouse TRPC6 cation channel. 310,000 tested, 1.1% active. B-score at 10 µM. Q61143. HEK293-TRPC6, membrane potential dye, ACh-evoked depolarization; hits give low values;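 active = B-score under library mean minus 3 SD, initial fluorescence not abnormally high, positive integrated signal ratio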;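 note: B-score derived from integrated fluorescence ratio over the kinetic read; more negative B-score means stronger inhibition of depolarization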
TRPC4 PAM: allosteric potentiators of mouse TRPC4 channel. Q9QUQ5. B-score at 10 µM. HEK293 TRPC4beta/mu-opioid, DAMGO EC20, Fluo-4 Ca2+ flux; hits give high values. 310,000 tested, 0.42% active;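 active = B-score of calcium response area above 5 SD of library B-scores, with initial fluorescence ratio within 5 SD of library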;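 note: B-score of integrated fluorescence ratio over time as area under calcium response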
TRPC4 spec 2: mouse TRPC4 off-target activity of TRPC6 inhibitors, second screen | shares compounds with TRPC6 inh | HEK293 TRPC4/MOR, membrane potential dye fluorescence; channel activated by saturating DAMGO dose | inhibition, % at 10 µM | 920 tested, 42% active;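 active = compounds whose fluorescence signal differed from control wells by over 3 SD, either direction, in both duplicate plates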
TRPC4 spec: mouse TRPC4 off-target activity of TRPC6 inhibitors; shares compounds with TRPC6 inh; HEK293 TRPC4/mu-opioid, membrane potential fluorescence; activity change, negative = inhibition, % at 10 µM; 920 tested, 61% active;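 active = rise or fall in signal beyond 3 SD of buffer-only wells in both replicate plates, either sign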;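 note: integrated kinetic ratio of fluorescence range over baseline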
HEK293 MPD ctr 2-1: second check of TRPC6 inhibitor effects in parental HEK293 cells; shares compounds with TRPC6 inh; parental HEK293 membrane potential dye fluorescence; maximal acetylcholine challenge after compound addition; signal change vs control, % at 10 µM; 920 tested, 31% active;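 active = membrane potential signal moving either way by over 3 SD of the maximum-effect control, in both duplicate plates, meaning non-specific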
HEK293 MPD ctr-1: checks TRPC6 inhibitor effects in parental HEK293 cells | 920 tested, 60% active | membrane potential signal change, % at 10 µM | shares compounds with TRPC6 inh | parental HEK293 membrane potential dye fluorescence | AID 2780;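 active = membrane potential signal shifting up or down by more than 3 SD of buffer-only wells, on both duplicate plates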
HEK293 MPD ctr-2: parental HEK293 nonspecific activity of TRPC6 modulators | shares compounds with TRPC6 inh | membrane potential dye fluorescence | membrane potential signal change, % at 10 µM | 2,400 tested, 51% active;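 active = membrane potential signal moves up or down beyond 5 SD from buffer-only wells, on both duplicate plates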
HEK293 MPD ctr 2-2: second check of TRPC6 modulator effects in parental HEK293 cells | 2,400 tested, 14% active | shares compounds with TRPC6 inh | membrane potential dye fluorescence; after compound, maximal acetylcholine stimulation | inhibition, % at 10 µM;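 active = membrane potential signal drops by more than 5 SD from the mean control signal, in both duplicate plates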;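 note: plate controls were acetylcholine ECmax control wells for no effect and buffer only wells for full effect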
TRPC4/MOR mod: mouse TRPC4 off-target activity of TRPC6 modulators. shares compounds with TRPC6 inh. AID 488927. 2,400 tested, 69% active. HEK293 TRPC4/mu-opioid, membrane potential fluorescence. percent change from control (negative = decrease, positive = increase), % at 10 µM;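 active = membrane potential signal moved up or down beyond 5 SD of buffer control wells, in both duplicate plates, actives on both sides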;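 note: plate controls were assay buffer wells for no effect and DAMGO maximal-effect wells for full effect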
TRPC4 ctr inh 2: mouse TRPC4 off-target activity of TRPC6 modulators, second screen. shares compounds with TRPC6 inh. HEK293 TRPC4/mu-opioid, membrane potential dye fluorescence; stimulated with maximal-effect DAMGO. inhibition, % at 10 µM. 2,400 tested, 55% active. AID 488928;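 active = drop in membrane potential signal beyond 5 SD of the control wells in both duplicate plates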;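 note: TRPC4 counter screen for TRPC6 hits run under conditions tuned for TRPC6 not TRPC4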
TRPC6 inh conf: confirmation of mouse TRPC6 inhibitors; HEK293-TRPC6, membrane potential dye, ACh-evoked depolarization; AID 488960; shares compounds with TRPC6 inh; 3,300 tested, 43% active; inhibition, % at 10 µM;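 active = fluorescence ratio falls more than 5 SD below the full-stimulation control mean, in both duplicate runs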;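 note: integrated fluorescence ratio of peak minus minimum over baseline after agonist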
TRPC6 act confirm: mouse TRPC6 activator confirmation. shares compounds with TRPC6 inh. HEK293-TRPC6 membrane potential dye fluorescence, FDSS. activation, % at 10 µM. 2,800 tested, 11% active. AID 488961;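 active = ratio signal rise beyond 5 SD above unstimulated control wells' mean, seen in both duplicate runs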;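 note: plate controls were buffer EC0 wells for no effect and acetylcholine ECmax response for full effect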
* hit, by the source's call; i = inactive; / = not tested or not shown. Hits are enriched below; roughly 2.9% of the tested compounds scored in any of these assays.

SMILES	TRPC6 act	TRPC4 block	TRPC4 act	Kir21 block	TRPC6 inh	TRPC4 PAM	HEK293 MPD ctr-2	HEK293 MPD ctr 2-2	TRPC4/MOR mod	TRPC4 ctr inh 2	TRPC6 inh conf	TRPC6 act confirm	others
COc1ccc(S(=O)(=O)N2CCC(N3CCN(Cc4ccccc4)CC3)CC2)cc1	i	i	i	-1.6	-5.3*	i	134%*	i	18%*	32%*	44%*	/
CCOC(=O)c1ccc(-c2ccc(C3Nc4ccccc4C(=O)N3O)o2)cc1 (centres undefined)	i	i	i	-1	i	i	/	/	/	/	/	/
Cc1cc(/C=C2\NC(=S)N(C)C2=O)ccc1N1CCCC1	34*	i	49*	-0.82	i	i	i	i	132%*	i	i	33%*
CCN(CC)c1ccc(/C=N/NC(=O)c2cc3ccccc3[nH]2)cc1	i	i	i	-2	i	i	/	/	/	/	/	/
Cc1cc2nc3ccc(N(C)C)cc3nc2cc1N	i	i	i	-3.1	-6.4*	i	-82%*	i	-42%*	i	i	i
Cc1nc2nc(SCC(=O)NCCCN3CCCCCC3)nn2c(C)c1Cc1ccccc1Cl	i	i	i	-1.1	i	i	/	/	/	/	/	/
COc1cc(Cn2c(C(=O)O)cc3sccc32)cc(OC)c1OC	i	i	i	-0.11	i	i	/	/	/	/	/	/
CCCCCC(=O)NCC(C)NC(=O)CCCCC (centres undefined)	i	i	i	0.89	i	i	/	/	/	/	/	/
COc1ccc(CCn2c(=N)c(C(=O)NC3CCCC3)cc3c(=O)n4ccccc4nc32)cc1	i	i	i	-2.3	-6.5*	i	169%*	114%*	26%*	86%*	64%*	i
Cc1c(OCC(=O)N2C[C@H]3C[C@@H](C2)c2cccc(=O)n2C3)ccc2c3c(c(=O)oc12)CCCC3	i	i	i	1.7	-7*	i	/	/	/	/	77%*	/	TRPC4 spec 2=i;TRPC4 spec=5.1%*;HEK293 MPD ctr 2-1=17%*;HEK293 MPD ctr-1=5.9%*
O=C(C1CC1)N1CCN(c2ccnc3cc(Cl)ccc23)CC1	i	i	i	-0.65	i	i	/	/	/	/	/	/
COc1ccc(-n2c(-c3ccc(Br)cc3)c[n+]3c2CCc2ccccc2-3)cc1	i	i	i	-5.9*	-5.3*	i	-150%*	i	18%*	62%*	i	i
CCc1cccc(C)c1NC(=O)CSc1nnc(-c2cc3cc(Br)ccc3o2)n1CC	i	i	i	0.4	i	i	/	/	/	/	/	/
Cc1ccc(O)c(NC(=O)c2cc3nc4c(c(C(F)(F)F)n3n2)CCc2ccccc2-4)c1	i	i	i	-1.4	i	i	/	/	/	/	/	/
COC(=O)N1CCN(c2ccc(C)c(C)c2)CC1	i	i	i	1.2	i	i	/	/	/	/	/	/
COc1cc2nc(CN3CCN(C(C)=O)CC3)[nH]c(=O)c2cc1OC	i	i	i	-0.24	i	i	/	/	/	/	/	/
CCOc1cc(CNc2ccccc2)cc(Br)c1OCc1ccccc1F	i	i	i	-0.02	i	i	/	/	/	/	/	/
COC(=O)c1ccc(CN2CCN(C3CCCCC3)C(CCO)C2)cc1 (centres undefined)	i	i	i	0.18	i	i	/	/	/	/	/	/
CCCCn1c2c(c(=N)c3ccccc31)CCC2	i	i	i	0.28	-7.2*	i	/	/	/	/	83%*	i	TRPC4 spec 2=60%*;TRPC4 spec=-29%*;HEK293 MPD ctr 2-1=-20%*;HEK293 MPD ctr-1=-508%*
O=C(Cn1cccc1C(=O)c1ccccc1)NCCCc1ccccc1	i	i	i	-1.3	i	i	/	/	/	/	/	/
COc1ccc(/C=N/NC(=O)c2nn(-c3ccc(Cl)cc3)c(=O)c3c(N)scc23)cc1	i	i	i	1.4	-6*	i	-77%*	i	-22%*	36%*	i	i
Cc1cc(NC(=O)CNCC(c2ccccc2)N(C)C)c([N+](=O)[O-])cc1C (centres undefined)	i	i	i	-4.2	-9.4*	i	/	/	/	/	i	i	TRPC4 spec 2=64%*;TRPC4 spec=-12%*;HEK293 MPD ctr 2-1=i;HEK293 MPD ctr-1=-151%*
COc1cc(OC)c(OC)cc1/C=N/Nc1nc2ccccc2[nH]1	i	i	i	1.5	-5.2*	i	i	i	-11%*	i	i	i
N/C(=N\OC(=O)c1ccco1)c1cccc([N+](=O)[O-])c1	i	i	i	0.94	-5.3*	i	i	i	i	i	i	i
Clc1ccccc1CN1CCN(CCCc2ccccc2)CC1	i	i	i	-3.8	i	i	/	/	/	/	/	/
NS(=O)(=O)c1ccc(NN=C2CCN(Cc3ccccc3)CC2)c([N+](=O)[O-])c1	i	i	i	0.66	-5.7*	17*	i	i	i	i	i	i
Cc1cc(N2CCCC2)nc2ccc(NC(=S)NCCCN3CCC(C)CC3)cc12	i	i	i	-2.8	-7.2*	i	/	/	/	/	i	i	TRPC4 spec 2=76%*;TRPC4 spec=-14%*;HEK293 MPD ctr 2-1=18%*;HEK293 MPD ctr-1=-192%*

Compound activity: PubChem, Johns Hopkins Ion Channel Center
